Assay outcomes from PubChem BioAssay.
Compounds with a hit are over-represented: about 4.5% of the library has one in this group of screens.
UPR CHOP act: activators of apoptotic CHOP UPR arm, primary screen, cell-based, CHO-CHOP luciferase reporter, luminescence, uHTS; AID 449763, 2010; activation, % at 10 µM; 0.34% of 330,000 active; UPR activation; percent of tunicamycin response over DMSO baseline;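 active = at 10 µM dose, activation of 40% or more, normalized to positive control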;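 note: 100% = tunicamycin at 10 µg/mL and 0% = DMSO alone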
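Test system: CHO-CHOP cells, stable luciferase reporter of PERK-eIF2a-CHOP signalling | Quantity: 500 CHO-CHOP cells per well | Buffer or medium: F12 plus 10% serum | Compound dosing: 10 µM single point, 0.5% DMSO | Schedule: 6 h compound treatment, 37 °C | Signal: Luciferase luminescence | Control set: Tunicamycin high control, DMSO low control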
CHOP inh: inhibitors of CHOP promoter induction, primary screen, cell-based, unfolded protein response, luciferase reporter. CHO-K1 CHOP-promoter luciferase, tunicamycin-induced, 15-18 h. inhibition, % at 10 µM. 3.8% of 220,000 active;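 active = compounds that reduced the stress-induced luciferase reporter signal by more than about 70% of percent inhibition, limit read from the data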;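 note: 0% = tunicamycin plus vehicle and 100% = wells without tunicamycin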
NS3 helicase inh: inhibitors of HCV NS3 helicase, primary screen, biochemical, Cy5 molecular beacon fluorescence | 0.56% of 290,000 active | NS3 helicase DNA unwinding | AID 1800, 2009 | Hepatitis C virus NS3 helicase | inhibition, % at 10.9 µM;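 active = inhibition above the mean of all tested compounds plus 3 SD, set per campaign, cut at about 35% in these data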;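 note: 0% = DMSO wells and 100% = thioflavine S control wells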
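Control set: DMSO versus 110 µM thioflavine S; Material: NS3 helicase fragment of HCV; Measured by: Cy5 fluorescence at 0 and 60 min, beacon hairpin quenching; Read-out basis: percent inhibition from t60/t0 fluorescence ratio; Times: reaction time 60 min, 25 °C; Repeats: single replicate; Compound dosing: single dose, 10.9 µM nominal final, DMSO 0.8% final.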
PfM18AAP inh-1: PfM18AAP inhibitors, malaria aminopeptidase, primary screen, biochemical, QFRET, recombinant enzyme; H-Glu-NHMec fluorogenic cleavage; inhibition, % at 7.35 µM; AID 1822, 2009; 1.2% of 290,000 active;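 active = inhibition above the campaign mean inhibition over all tested compounds plus 3 SD, cut at about 28% in these data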;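 note: 0% = plate median of test compound wells and 100% = 2 mM ZnCl2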
UPR XBP1 act: activators of adaptive XBP1 UPR arm, primary screen, cell-based, CHO-XBP1 luciferase reporter, luminescence, uHTS; IRE1-XBP1 UPR activation; percent of tunicamycin response, DMSO as zero; activation, % at 20 µM; 0.33% of 330,000 active;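 active = versus positive control, 20 µM dose yields 30% or more activation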;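 note: 100% = tunicamycin at 10 µg/mL and 0% = DMSO only wells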
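Material: CHO cell line with stable XBP1 luciferase reporter; schedule: 16-18 h cell attachment at 37 °C, then 6 h compound exposure; signal: glow luminescence from Steady-Glo reagent; medium: serum-containing F12 medium, 10% FBS; benchmarks: tunicamycin 10 µg/mL and vehicle-only wells; read-out: percent activation relative to tunicamycin reference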
p97 inhibitor: inhibitors of human p97 ATPase, primary screen, biochemical. 0.42% of 220,000 active. Transitional endoplasmic reticulum ATPase (Homo sapiens), P55072. inhibition, % at 8 µM. recombinant p97 ATPase, Kinase-Glo ATP luminescence, 3 h; in the data active = inhibition above about 15%;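 note: 0% = DMSO vehicle and 100% = wells lacking enzyme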
Target sequence (P55072 whole entry, looked up): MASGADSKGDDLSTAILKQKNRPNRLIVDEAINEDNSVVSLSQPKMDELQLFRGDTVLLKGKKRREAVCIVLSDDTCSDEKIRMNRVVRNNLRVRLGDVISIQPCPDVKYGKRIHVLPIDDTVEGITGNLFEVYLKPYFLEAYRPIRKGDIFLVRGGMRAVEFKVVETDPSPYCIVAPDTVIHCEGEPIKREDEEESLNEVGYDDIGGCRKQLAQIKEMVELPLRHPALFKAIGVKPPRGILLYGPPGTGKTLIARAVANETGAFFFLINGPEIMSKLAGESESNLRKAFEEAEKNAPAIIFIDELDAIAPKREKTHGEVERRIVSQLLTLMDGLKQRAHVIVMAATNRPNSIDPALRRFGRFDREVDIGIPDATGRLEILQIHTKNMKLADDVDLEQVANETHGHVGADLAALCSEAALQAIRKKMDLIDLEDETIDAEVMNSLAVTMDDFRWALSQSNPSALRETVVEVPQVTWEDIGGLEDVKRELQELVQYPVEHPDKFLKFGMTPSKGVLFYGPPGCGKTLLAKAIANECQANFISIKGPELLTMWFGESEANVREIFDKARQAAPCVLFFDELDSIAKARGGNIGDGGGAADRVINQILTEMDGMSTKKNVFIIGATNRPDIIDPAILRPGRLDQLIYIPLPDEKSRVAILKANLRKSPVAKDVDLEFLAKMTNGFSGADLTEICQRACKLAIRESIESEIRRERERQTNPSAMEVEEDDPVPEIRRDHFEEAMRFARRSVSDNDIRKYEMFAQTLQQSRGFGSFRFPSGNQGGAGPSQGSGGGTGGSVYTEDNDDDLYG
NS3 hel confirm: HCV NS3 helicase inhibitors, retest, confirmation, biochemical, Cy5 molecular beacon fluorescence, triplicate | inhibition, % at 10.9 µM | shares compounds with NS3 helicase inh | 31% of 1,600 active | AID 1943, 2009 | NS3 helicase DNA unwinding;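 active = inhibition above the mean of all tested compounds plus 3 SD, cutoff set per campaign, cut at about 36% in these data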
FID counter trip: compounds displacing fluorescent DNA intercalator, artefact control for HCV NS3 helicase inhibitor project, biochemical, FID fluorescence, triplicate | shares compounds with NS3 helicase inh | DNA fluorescent intercalator displacement | inhibition, % at 7.9 µM | 4% of 1,600 active; in the data active = inhibition above about 37%;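 note: 0% = vehicle and 100% = reference compound; higher means more displacement of ethidium bromide from the DNA hairpin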
FID counter DR: compounds displacing fluorescent intercalator from DNA, dose response, counter-screen for HCV NS3 helicase inhibitor project, biochemical, fluorescence; 120 tested, under 10 active; fluorescent intercalator displacement from DNA; IC50, µM; shares compounds with NS3 helicase inh; call rule not given here
PfM18AAP inh-2: PfM18AAP inhibitors, malaria aminopeptidase, confirmation, biochemical, QFRET, recombinant enzyme, triplicate; shares compounds with PfM18AAP inh-1; H-Glu-NHMec fluorogenic cleavage; inhibition, % at 7.35 µM; 28% of 2,400 active; AID 2170, 2009;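 active = mean inhibition over replicate wells above the hit cutoff set for the earlier primary screen, cut at about 29% in these data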;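 note: 0% = median of test compound wells and 100% = 2 mM ZnCl2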
CTSL1 confirm: cathepsin L1 inhibitors, retest, confirmation, counter-screen for PFM18AAP inhibitor project, biochemical, QFRET, triplicate. shares compounds with PfM18AAP inh-1. purified cathepsin L1, Z-Leu-Arg-MCA fluorescence. inhibition, % at 5.96 µM. 2,400 tested, under 10 active;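 active = average inhibition across replicates above the hit cutoff set in the earlier primary screen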;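 note: 0% = median of test compound wells and 100% = Z-Phe-Ala-diazomethylketone 1 µM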
CHOP confirm: retest of CHOP induction inhibitors, confirmation, cell-based; 45% of 2,100 active; shares compounds with CHOP inh; CHO-CHOP promoter luciferase reporter, tunicamycin-induced, luminescence; inhibition, % at 10 µM;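 active = mean of three repeat readings of reporter signal inhibition above a set limit, cut at about 70% in these data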;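 note: 0% = tunicamycin plus vehicle and 100% = wells lacking tunicamycin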
UPR CHOP confirm: activators of apoptotic CHOP UPR arm, confirmation, cell-based, CHO-CHOP luciferase reporter, single concentration. shares compounds with UPR CHOP act. CHO-CHOP cells, CHOP-luciferase reporter luminescence; percent of tunicamycin response, DMSO as zero. activation, % at 10 µM. 64% of 1,000 active; in the data active = activation above about 33%;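 note: 0% = DMSO wells and 100% = tunicamycin 10 µg/mL wells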
* hit, by the source's call; / = no result given.

SMILES	UPR CHOP act	CHOP inh	NS3 helicase inh	PfM18AAP inh-1	UPR XBP1 act	p97 inhibitor	NS3 hel confirm	FID counter trip	PfM18AAP inh-2	CTSL1 confirm	others
Cc1ccc(C)c(NC(=S)N=Nc2c(O)n(C)c3ccc(S(=O)(=O)N4CCOCC4)cc23)c1	37	-21	-3	3	-1	7	/	/	/	/
C[C@H](CO)N1C[C@H](C)[C@@H](CN(C)C(=O)Nc2ccc3c(c2)OCO3)Oc2ccc(NC(=O)CCC(F)(F)F)cc2C1=O	1	/	/	/	1	/	/	/	/	/
COc1ccc(S(=O)(=O)Nc2c(C)nn(C)c2C)cc1Br	1	/	/	/	0	/	/	/	/	/
COc1ccc2oc(=O)c(-c3nnc(NCc4ccco4)s3)cc2c1	6	-21	37*	40*	1	6	-5	23	-27	2
CCCCCCN[C@H]1CCC2C3CC=C4C[C@@H](O)CC[C@]4(C)C3CC[C@@]21C (some centres not stated)	1	/	/	/	0	/	/	/	/	/
CC1=CN2C(=N)/C(=C/c3ccc([N+](=O)[O-])o3)C(=O)N=C2S1	/	107*	51*	12	/	8	53*	12	/	/	FID counter DR=>79;CHOP confirm=29
O=C(CN1C(=O)c2ccccc2C1=O)OCC(=O)N1CCCCC1	3	/	/	/	3	/	/	/	/	/
COc1ccc(CCNC(=S)N2CCN(S(=O)(=O)c3ccccc3)CC2)cc1	0	/	/	/	-2	/	/	/	/	/
COc1ccc(C2=CC(=O)C=CC2=O)cc1	/	103*	6	56*	/	11	/	/	62*	-3	CHOP confirm=-79
CC(=O)C(C(C)=O)c1c(Cl)c(O)c(O)c2c(C(=O)c3ccccc3)coc12	25	/	38*	55*	-2	0	-10	3	55*	3	CHOP confirm=100*
COc1ccccc1N1CCN(/N=C/c2ccc(O)c(O)c2)CC1	184*	-6	37*	63*	9	2	-1	-7	/	/	UPR CHOP confirm=101*
Oc1cccc(C=Nc2cccc3ccccc23)c1O	-2	/	46*	50*	8	/	-1	14	32*	-2
N#Cc1c(N2C(=O)Nc3ccccc3N2O)sc2c1CCCCCC2	5	12	42*	35*	-3	3	54*	-7	-41	8
NS(=O)(=O)c1ccc(NC(=S)NC2CCCCC2)cc1	3	-3	5	43*	-2	-2	/	/	-4	1
O=C(Nc1cccc(-c2cnc3ccccc3n2)c1)c1ccccc1	4	1	2	-3	2	6	/	/	/	/
CC(=O)Nc1nnc(CCS(=O)(=O)c2ccc(C)cc2)s1	-1	/	/	/	1	/	/	/	/	/
C=CCSC1=N/C(=C\c2cc(OCC)c(OC(C)=O)c([N+](=O)[O-])c2)C(=O)S1	-1	34	50*	38*	-2	7	92*	16	-44	2
CC(C)N=c1scc(-c2cccs2)n1/N=C/c1ccc(O)c(O)c1O	212*	106*	43*	39*	37*	9	-10	17	-40	-3	UPR CHOP confirm=150*
CC1=NN(c2ccc(C)c(C)c2)C(=O)/C1=C\C=C\c1ccc([N+](=O)[O-])o1	25	108*	40*	-11	1	3	15	33	/	/	CHOP confirm=21
CN(Cc1ccccc1)S(=O)(=O)c1ccc(Cl)c(C(=O)NCCCN2CCOCC2)c1	-2	/	/	/	1	/	/	/	/	/
Cc1ccc(-n2sc3ccccc3c2=O)cc1S(=O)(=O)N1CCCCC1	6	21	47*	40*	-3	5	21	-29	66*	-1
C/C(=N\NC(=O)c1cccc(S(=O)(=O)N2CCOCC2)c1)c1ccc(O)cc1	1	/	/	/	2	/	/	/	/	/
CC1(C)C(=O)Nc2ccccc2N1C(=O)Cn1ncc(Cl)c(Cl)c1=O	50*	-104	47*	3	2	6	2	7	/	/	UPR CHOP confirm=4
Cc1ccc2nc(N/N=C/c3ccccc3C#N)nc(-c3ccccc3)c2c1	2	46	-7	8	0	4	/	/	/	/
CCN(CC)c1ccc(N=C2C(=O)Nc3ccccc32)cc1	2	/	45*	63*	-2	/	19	22	-24	-1
O=C(CN1CCN(S(=O)(=O)c2ccc(Br)s2)CC1)N1CCCCC1	1	/	/	/	0	/	/	/	/	/
Cc1ccc(-n2nc3c(=O)n(CCCC(=O)NCc4ccc(C)o4)nc(C)c3c2C)cc1	-1	/	-7	1	20	/	/	/	/	/
Clc1nnc(Cl)c2c1ncn2Cc1ccccc1	-1	/	4	-2	-2	/	/	/	/	/
COc1cccc(C(=O)NCC2(c3ccccc3)CCCC2)c1OC	2	/	-5	2	-5	/	/	/	/	/
